Results from ChEMBL document CHEMBL3232719 (J Med Chem, 2014).
Activity calls are given as the source filed them. No cut-off for these calls is given here.

Experiments:
[1] = target: 26S proteasome; test: Inhibition of caspase-like activity of human 20S proteasome using Ac-nLPnLD-AMC as substrate; assay type: protein-complex assay
[2] = test system: HCT-116; test: Inhibition of human HCT116 cell growth; assay type: functional, cell-based
[3] = target: 26S proteasome; test: Inhibition of trypsin-like activity of human 20S proteasome using Ac-RLR-AMC as substrate; assay type: protein-complex assay
[4] = target: 26S proteasome; test: Inhibition of chymotrypsin-like activity of human 20S proteasome using Suc-LLVY-AMC as substrate; assay type: protein-complex assay
[5] = target: T1, Proteasome Macropain subunit MB1 (Homo sapiens) (UniProt P28074); test: Binding affinity to beta5 subunit of 20S proteasome (unknown origin) assessed as dissociation half-life
T1 sequence (whole entry): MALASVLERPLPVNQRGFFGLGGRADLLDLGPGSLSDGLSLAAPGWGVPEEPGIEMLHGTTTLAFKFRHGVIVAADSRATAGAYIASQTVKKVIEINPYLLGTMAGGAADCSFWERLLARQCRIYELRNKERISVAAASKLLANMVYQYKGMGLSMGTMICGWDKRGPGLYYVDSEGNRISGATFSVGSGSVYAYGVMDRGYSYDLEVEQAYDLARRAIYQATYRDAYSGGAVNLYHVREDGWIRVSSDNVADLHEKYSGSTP
Outline: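 Human 20S proteasome was preincubated with inhibitor. Chymotrypsin-like activity was then measured before and after removal of free inhibitor by dialysis (wash-out), with reference reversible and irreversible inhibitors run alongside.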

[6] = target: T2, Cathepsin G (Homo sapiens, UniProt P08311); test: Inhibition of recombinant cathepsin G (unknown origin) using Suc-Ala-Ala-Pro-Phe-AMC as substrate by spectrofluorometer analysis
T2 sequence (P08311 whole entry): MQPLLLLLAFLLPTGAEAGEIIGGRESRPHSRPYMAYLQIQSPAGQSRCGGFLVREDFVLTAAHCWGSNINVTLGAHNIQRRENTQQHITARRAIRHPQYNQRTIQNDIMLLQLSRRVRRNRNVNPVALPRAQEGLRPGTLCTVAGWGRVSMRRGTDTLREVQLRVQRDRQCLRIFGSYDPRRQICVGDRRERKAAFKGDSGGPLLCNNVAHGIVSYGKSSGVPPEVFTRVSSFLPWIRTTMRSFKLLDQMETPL

[7] = test system: HCT-116; test: Cell cycle arrest in human HCT116 cells assessed as accumulation at S phase at 100 nM after 24 hrs by propidium iodide staining based flow cytometry (reference value: 45.3%); assay type: functional
[8] = test system: HCT-116; test: Cell cycle arrest in human HCT116 cells assessed as accumulation at G1 phase at 100 nM after 24 hrs by propidium iodide staining based flow cytometry (reference value: 35.6%); assay type: functional
[9] = test system: HCT-116; test: Cell cycle arrest in human HCT116 cells assessed as accumulation at G2/M phase at 100 nM after 24 hrs by propidium iodide staining based flow cytometry (reference value: 19.1%); assay type: functional
[10] = target: T3, Proteasome subunit beta type-8 (Homo sapiens, UniProt P28062); test: Inhibition of beta5i subunit of immunoproteasome (unknown origin) by active-site ELISA
T3 sequence (P28062 whole entry): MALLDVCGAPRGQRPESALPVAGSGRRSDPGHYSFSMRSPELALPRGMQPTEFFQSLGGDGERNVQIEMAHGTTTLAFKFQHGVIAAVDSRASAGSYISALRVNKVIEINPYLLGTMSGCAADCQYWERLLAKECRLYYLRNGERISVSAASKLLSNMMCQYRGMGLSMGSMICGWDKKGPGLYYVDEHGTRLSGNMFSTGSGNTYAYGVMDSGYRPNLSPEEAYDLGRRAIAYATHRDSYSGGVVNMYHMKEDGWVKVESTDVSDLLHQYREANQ

[11] = test system: HCT-116; test: Induction of apoptosis in human HCT116 cells assessed as increase in p53 expression by immunoblot analysis; assay type: functional, cell-based
Outline: (§1)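 HCT116 cells were treated with compound or DMSO vehicle. Lysates were immunoblotted for p53 accumulation and for cleaved PARP as the apoptosis marker.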

[12] = target: T4, Lysosomal protective protein (Homo sapiens, UniProt P10619); test: Inhibition of recombinant cathepsin A (unknown origin) using Mca-Arg-Pro-Pro-Gly-Phe-Ser-Ala-Phe-Lys(Dnp)-OH as substrate incubated with enzyme for 5 mins prior to substrate challenge for 2 hrs by spectrofluorometer analysis
T4 sequence (P10619 whole entry): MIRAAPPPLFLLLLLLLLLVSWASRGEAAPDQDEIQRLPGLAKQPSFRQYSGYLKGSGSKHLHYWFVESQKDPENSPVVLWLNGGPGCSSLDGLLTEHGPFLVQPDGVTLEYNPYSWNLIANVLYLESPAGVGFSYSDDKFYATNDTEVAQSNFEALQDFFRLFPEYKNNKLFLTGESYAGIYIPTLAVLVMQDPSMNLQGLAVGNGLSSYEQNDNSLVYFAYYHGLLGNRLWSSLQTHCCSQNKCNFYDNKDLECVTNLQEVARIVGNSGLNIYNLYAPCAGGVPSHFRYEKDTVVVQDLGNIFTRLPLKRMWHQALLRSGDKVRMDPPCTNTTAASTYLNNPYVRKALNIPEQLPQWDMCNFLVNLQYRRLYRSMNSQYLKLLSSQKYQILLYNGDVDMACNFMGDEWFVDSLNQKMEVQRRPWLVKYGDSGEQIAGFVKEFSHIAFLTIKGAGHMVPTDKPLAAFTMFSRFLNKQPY

[13] = target: Cathepsin B (Homo sapiens, UniProt P07858); test: Inhibition of recombinant cathepsin B (unknown origin) using Z-Leu-Arg-AMC as substrate by spectrofluorometer analysis
[14] = test system: HCT-116; test: Induction of apoptosis in human HCT116 cells assessed as increase in PARP cleavage by immunoblot analysis; assay type: functional, cell-based; outline: as §1
[15] = target: T5, Proteasome Macropain subunit MB1 (Homo sapiens, UniProt P28074); test: Inhibition of beta5 subunit of constitutive proteasome (unknown origin) by active-site ELISA
T5 sequence (P28074 whole entry): T1 sequence (whole entry)

SMILES | IC50 [1] [nM] | IC50 [2] [nM] | IC50 [3] [nM] | IC50 [4] [nM] | other results
CC(=O)N[C@@H](CCC(=O)NCC(COCc1ccccc1)COCc1ccccc1)C(=O)N[C@@H](CC(C)C)B1O[C@@H]2C[C@@H]3C[C@@H](C3(C)C)[C@]2(C)O1 | 75 | 63.6 | 2400 | 5.1 | –
CC(C)C[C@H](NC(=O)[C@H](CC(=O)NCCC(COCc1ccccc1)COCc1ccccc1)NC(=O)c1cnccn1)B1O[C@@H]2C[C@@H]3C[C@@H](C3(C)C)[C@]2(C)O1 | 210 | 45 | 3300 | 7.1 | –
CC(C)C[C@H](NC(=O)CNC(=O)c1cc(Cl)ccc1Cl)B1OC(=O)CC(CC(=O)O)(C(=O)O)O1 (some centres not stated) | – | – | – | – | T1/2 [5]: 18 min
CC(=O)N[C@@H](CC(=O)NCCC(COCc1ccccc1)COCc1ccccc1)C(=O)N[C@@H](CC(C)C)B1O[C@@H]2C[C@@H]3C[C@@H](C3(C)C)[C@]2(C)O1 | 150 | 31.8 | 2700 | 2.7 | IC50 [6]: > 30 µM; Activity [7]: 25.1%; Activity [8]: 3.2%; Activity [9]: 71.7%; IC50 [10]: 31 nM; Activity [11]: Active; IC50 [12]: > 30 µM; IC50 [13]: > 30 µM; Activity [14]: Active; IC50 [15]: 140 nM
CC(=O)N[C@@H](CC(=O)NCCCC(COCc1ccccc1)COCc1ccccc1)C(=O)N[C@@H](CC(C)C)B1O[C@@H]2C[C@@H]3C[C@@H](C3(C)C)[C@]2(C)O1 | 120 | 43 | 2700 | 4.1 | –
CC(=O)N[C@@H](CCC(=O)NCCCC(COCc1ccccc1)COCc1ccccc1)C(=O)N[C@@H](CC(C)C)B1O[C@@H]2C[C@@H]3C[C@@H](C3(C)C)[C@]2(C)O1 | 46 | 67.2 | 3000 | 4.1 | –
CC[C@H](C)[C@@H]1C(=O)O[C@H]1C(=O)N[C@H]1C[C@@H]1C[C@@H](CCc1ccccc1)NC(=O)[C@H](C)NC(=O)OCc1ccccc1 | – | 1820 | – | 5.7 | –
CC(C)C[C@H](NC(=O)[C@H](CCc1ccccc1)NC(=O)CN1CCOCC1)C(=O)N[C@@H](Cc1ccccc1)C(=O)N[C@@H](CC(C)C)C(=O)[C@@]1(C)CO1 [CARFILZOMIB] | – | – | – | – | IC50 [6]: > 30 µM; IC50 [12]: > 30 µM; IC50 [13]: 11 µM
CC(=O)N[C@@H](CC(=O)NCC(COCc1ccccc1)COCc1ccccc1)C(=O)N[C@@H](CC(C)C)B(O)O | – | 79.6 | – | 7.7 | –
CC(=O)N[C@@H](CC(=O)NCCCCOCc1ccccc1)C(=O)N[C@@H](CC(C)C)B1O[C@@H]2C[C@@H]3C[C@@H](C3(C)C)[C@]2(C)O1 | 170 | 130 | 2170 | 4.8 | IC50 [6]: > 30 µM; Activity [7]: 26.6%; Activity [8]: 22.9%; Activity [9]: 50.5%; IC50 [10]: 59 nM; Activity [11]: Active; IC50 [12]: > 30 µM; IC50 [13]: > 30 µM; Activity [14]: Active; IC50 [15]: 280 nM
CNC(=O)C[C@H](NC(C)=O)C(=O)N[C@@H](CC(C)C)B1O[C@@H]2C[C@@H]3C[C@@H](C3(C)C)[C@]2(C)O1 | 500 | 2500 | > 10000 | 54 | –
CC(C)C[C@H](NC(=O)[C@H](Cc1ccccc1)NC(=O)c1cnccn1)B(O)O [BORTEZOMIB] | – | 5 | – | – | IC50 [6]: 3.1 µM; Activity [7]: 21%; Activity [8]: 3%; Activity [9]: 76%; IC50 [12]: 9.2 µM; IC50 [13]: > 30 µM
CC(C)C[C@H](NC(=O)[C@H](CC(=O)NCCC(COCc1ccccc1)COCc1ccccc1)NC(=O)c1ccccc1)B1O[C@@H]2C[C@@H]3C[C@@H](C3(C)C)[C@]2(C)O1 | 130 | 60 | 2700 | 7.8 | –
CC[C@H](C)[C@@H]1C(=O)O[C@H]1C(=O)N[C@H]1C[C@H]1C[C@H](NC(=O)[C@H](C)N)C(=O)O [BELACTOSIN A] | – | – | – | 1400 | –
CC(=O)N[C@@H](CSC(=O)[C@]1([C@@H](O)C(C)C)NC(=O)[C@H](C)[C@@H]1O)C(=O)O [LACTACYSTIN] | – | – | – | – | IC50 [10]: > 3000 nM
CC(C)C[C@H](NC(=O)[C@H](CC(=O)NCCC(COCc1ccccc1)COCc1ccccc1)NC(=O)c1cc(Cl)ccc1Cl)B1O[C@@H]2C[C@@H]3C[C@@H](C3(C)C)[C@]2(C)O1 | 250 | 140 | > 10000 | 5.9 | –
CC(=O)N[C@@H](CC(=O)NCC(COCc1ccccc1)COCc1ccccc1)C(=O)N[C@@H](CC(C)C)B1O[C@@H]2C[C@@H]3C[C@@H](C3(C)C)[C@]2(C)O1 | 140 | 45.4 | 1100 | 3.9 | –
CC(=O)N[C@@H](CCC(=O)NCCC(COCc1ccccc1)COCc1ccccc1)C(=O)N[C@@H](CC(C)C)B1O[C@@H]2C[C@@H]3C[C@@H](C3(C)C)[C@]2(C)O1 | 76 | 110 | 2500 | 5.7 | –
CC(C)C[C@H](NC(=O)[C@H](CC(=O)NCCC(COCc1ccccc1)COCc1ccccc1)NC(=O)c1cccc(-c2ccccc2)n1)B1O[C@@H]2C[C@@H]3C[C@@H](C3(C)C)[C@]2(C)O1 | 1000 | 260 | > 10000 | 7.5 | –
CC[C@H](C)[C@@H]1C(=O)O[C@H]1C(=O)NCCC(COCc1ccccc1)COCc1ccccc1 | – | > 10000 | – | 29 | –
